Paper PMC9476207 (ACS Omega, 2022)

Experiments:
Experiment in all cases: NCI-60 single-dose antiproliferative screen
Format in all cases: cell-based
[1] = system: IGROV1; conditions: Homo sapiens, IGROV-1, 48 h, read-out: growth percent
How it was run: (§1)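 NCI-60 protocol. Lines were grown in RPMI 1640 with 5% FBS and 2 mM L-glutamine, plated and incubated 24 h at 37 °C; time-zero plates were TCA-fixed. The test compound was dissolved in DMSO, diluted in medium with 50 μg/mL gentamicin and given once at a final 10^-5 M (DMSO control) for 48 h. Cells were fixed with cold TCA (1 h, 4 °C) and stained with 0.4% SRB in 1% acetic acid for 10 min. Dye was dissolved in 10 mM Trizma base and read at 515 nm. Growth percent was calculated from time-zero, test and control ODs.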

[2] = system: BT-549; conditions: Homo sapiens, BT-549, 48 h, read-out: growth percent
How it was run: as §1

[3] = system: UACC-257; conditions: Homo sapiens, UACC-257, 48 h, read-out: growth percent
How it was run: (§2)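 Cells grown in RPMI 1640 with 5% FBS and 2 mM L-glutamine, plated and held 24 h at 37 °C; time-zero plates TCA-fixed. DMSO stocks were diluted in gentamicin-containing medium to a final 10^-5 M, with a DMSO-only control. Exposure 48 h, 5% CO2. Adherent cells TCA-fixed 1 h at 4 °C, stained with 0.4% SRB, solubilised in 10 mM Trizma base, read at 515 nm. Growth percent derived from ODtzero, ODtest and ODctrl.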

[4] = system: 786-0; conditions: Homo sapiens, 786-0, 48 h, read-out: growth percent
How it was run: as §1

[5] = system: CCRF-CEM; conditions: Homo sapiens, 48 h, read-out: growth percent
How it was run: as §1

[6] = system: M14; conditions: Homo sapiens, M14, 48 h, read-out: growth percent
How it was run: as §1

[7] = system: NCI-H23; conditions: Homo sapiens, NCI-H23, 48 h, read-out: growth percent
How it was run: as §1

[8] = system: EKVX; conditions: Homo sapiens, 48 h, read-out: growth percent
How it was run: as §1

[9] = system: NCI-H226; conditions: Homo sapiens, NCI-H226, 48 h, read-out: growth percent
How it was run: as §1

[10] = system: HT29; conditions: Homo sapiens, HT-29, 48 h, read-out: growth percent
How it was run: as §1

[11] = system: T-47D; conditions: Homo sapiens, T47D, 48 h, read-out: growth percent
How it was run: as §2

[12] = system: OVCAR-8; conditions: Homo sapiens, OVCAR-8, 48 h, read-out: growth percent
How it was run: as §1

[13] = system: SNB-19; conditions: Homo sapiens, SNB-19, 48 h, read-out: growth percent
How it was run: as §2

[14] = system: COLO205; conditions: Homo sapiens, COLO 205, 48 h, read-out: growth percent
How it was run: as §1

[15] = system: ACHN; conditions: Homo sapiens, 48 h, read-out: growth percent
How it was run: as §1

[16] = system: SF-539; conditions: Homo sapiens, SF-539, 48 h, read-out: growth percent
How it was run: as §2

[17] = system: DU-145; conditions: Homo sapiens, DU-145, 48 h, read-out: growth percent
How it was run: as §1

[18] = system: SNB-75; conditions: Homo sapiens, SNB-75, 48 h, read-out: growth percent
How it was run: as §2

[19] = system: TK-10; conditions: Homo sapiens, TK-10, 48 h, read-out: growth percent
How it was run: as §2

[20] = system: MCF-7; conditions: Homo sapiens, MCF7, 48 h, read-out: growth percent
How it was run: as §1

| SMILES | activity at 10 µM [1] | activity at 10 µM [2] | activity at 10 µM [3] | activity at 10 µM [4] | activity at 10 µM [5] | activity at 10 µM [6] | activity at 10 µM [7] | activity at 10 µM [8] | activity at 10 µM [9] | activity at 10 µM [10] | activity at 10 µM [11] | activity at 10 µM [12] | activity at 10 µM [13] | activity at 10 µM [14] | activity at 10 µM [15] | activity at 10 µM [16] | activity at 10 µM [17] | activity at 10 µM [18] | activity at 10 µM [19] | activity at 10 µM [20] |
| --- | --- | --- | --- | --- | --- | --- | --- | --- | --- | --- | --- | --- | --- | --- | --- | --- | --- | --- | --- | --- |
| COc1cc(CNC(=O)CCCC/C=C/C(C)C)ccc1OCc1cn(-c2ccccc2F)nn1 [14i, (E)-N-(4-((1-(2-Fluorophenyl)-1H-1,2,3-triazol-4-yl)methoxy)-3-methoxybenzyl)-8-methylnon-6-enamide] | 101% | 89.2% | 95% | 97.2% | 88.6% | 96.8% | 95.3% | 79.1% | 81.3% | 107% | 83.1% | 94.5% | 84.8% | 116% | 83% | 105% | 106% | 88.1% | 111% | 97.1% |
| COc1cc(CNC(=O)CCCC/C=C/C(C)C)ccc1OCc1cn(-c2cccc(Cl)c2)nn1 [14b, (E)-N-(4-((1-(3-Chlorophenyl)-1H-1,2,3-triazol-4-yl)methoxy)-3-methoxybenzyl)-8-methylnon-6-enamide] | 79.9% | 99.3% | 90.1% | 76.8% | 87.3% | 94.1% | 87.2% | 80.8% | 86.5% | 99.2% | 81.1% | 57.2% | 60% | 102% | 73% | 82% | 95.9% | 75.8% | 106% | 86.9% |
| COc1cc(CNC(=O)CCCC/C=C/C(C)C)ccc1OCc1cn(-c2cccc([N+](=O)[O-])c2)nn1 [14f, (E)-N-(3-Methoxy-4-((1-(3-nitrophenyl)-1H-1,2,3-triazol-4-yl)methoxy)benzyl)-8-methylnon-6-enamide] | 89.4% | 96.3% | 94.4% | 73.4% | 90.2% | 93.4% | 88% | 95.1% | 90.9% | 88.9% | 72.3% | 76.9% | 68.2% | 107% | 78.9% | 94.4% | 109% | 92% | 105% | 74.1% |
| COc1cc(CNC(=O)CCCC/C=C/C(C)C)ccc1OCc1cn(-c2ccc([N+](=O)[O-])cc2)nn1 [14e, (E)-N-(3-Methoxy-4-((1-(4-nitrophenyl)-1H-1,2,3-triazol-4-yl)methoxy)benzyl)-8methylnon-6-enamide] | 90.4% | 80.4% | 82.6% | 93.7% | 84.9% | 89.7% | 83.2% | 75.3% | 89.6% | 98.1% | 64% | 82.9% | 97.4% | 118% | 82% | 104% | 105% | 83.9% | 92.7% | 83.5% |
| COc1cc(CNC(=O)CCCC/C=C/C(C)C)ccc1OCc1cn(-c2ccc(C(F)(F)F)cc2)nn1 [14g, (E)-N-(3-Methoxy-4-((1-(4-(trifluoromethyl)phenyl)-1H-1,2,3-triazol-4-yl)methoxy)benzyl)-8-methylnon-6-enamide] | 58.7% | 80.4% | 98.2% | 2.94% | 68.8% | 97.5% | 94.6% | 88.2% | 53.6% | 79% | 84.5% | 41.1% | 76.1% | 72.6% |  | 81.9% | 62.2% | 49.7% | 20.4% | 80.7% |
